Experimental data from ChEMBL document CHEMBL1141264, “Cucurbitane-type triterpenoids from the fruits of Momordica charantia and their cancer chemopreventive effects” (J Nat Prod, 2007).

Legend:
[1] = Cytotoxicity against human Raji cells assessed as cell viability at 1000 mol ratio/TPA relative to control; type: cell-based; settings: read-out: Activity
Summary of the method: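 Raji cells stimulated with TPA at 32 pmol (20 ng), taken as 100% positive control. Test compound added at mol ratio to TPA of 1000, 500, 100 or 10 (1000:1 = 32 nmol). EBV-EA induction expressed as % of positive control; Raji cell viability recorded as % at the 1000 ratio. IC50 as mol ratio to TPA inhibiting 50% of control.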

[2] = system: Raji; assay: Inhibition of TPA-induced Epstein-Barr virus early antigen in Raji cells at 10 mol ratio/TPA relative to control; values are per cent of control; settings: human gammaherpesvirus 4
[3] = system: Raji; assay: Inhibition of TPA-induced Epstein-Barr virus early antigen in Raji cells at 500 mol ratio/TPA relative to control; values are per cent of control; settings: human gammaherpesvirus 4
[4] = system: Raji; assay: Inhibition of TPA-induced Epstein-Barr virus early antigen in Raji cells at 1000 mol ratio/TPA relative to control; values are per cent of control; settings: human gammaherpesvirus 4
[5] = system: Raji; assay: Inhibition of TPA-induced Epstein-Barr virus early antigen in Raji cells at 100 mol ratio/TPA relative to control; values are per cent of control; settings: human gammaherpesvirus 4
[6] = Scavenging activity against NO generation in NOR1-induced cell culture; type: functional
Summary of the method: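 Cultured-cell screen for scavenging of NO released by the NO donor NOR 1. Activity expressed as inhibitory ratio (IR) against NOR 1 action, with glycyrrhizin and carboxy-PTIO as reference compounds.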

Row | SMILES | viability at 1000 mol ratio/TPA [1] [%] | level, % of control [2] [%] | level, % of control [3] [%] | level, % of control [4] [%] | level, % of control [5] [%] | inhibitory ratio (IR) against NOR 1 action [6]
1 | CO[C@H]1C=C2[C@@H](CC[C@H](O[C@@H]3O[C@H](CO)[C@@H](O)[C@H](O)[C@H]3O)C2(C)C)[C@]2(C=O)CC[C@]3(C)[C@@H]([C@H](C)C/C=C/C(C)(C)OC)CC[C@@]3(C)[C@H]12 [CHARANTOSIDE VIII] | 70 | 100 | 38.5 | 15.3 | 82.5 | 
2 | C=C(C)/C=C/C[C@@H](C)[C@H]1CC[C@@]2(C)[C@@H]3C=C[C@@]45OC(=O)[C@]3(CC[C@]12C)[C@@H]4CC[C@H](O[C@@H]1O[C@H](CO)[C@@H](O)[C@H](O)[C@H]1O)C5(C)C [CHARANTOSIDE VII] | 70 | 100 | 28.1 | 9.9 | 75.1 | 
3 | CO[C@H](C=C(C)C)C[C@@H](C)[C@H]1CC[C@@]2(C)[C@@H]3C=C[C@@]45OC[C@]3(CC[C@]12C)[C@@H]4CC[C@H](O[C@@H]1O[C@H](CO)[C@@H](O)[C@@H](O)[C@H]1O)C5(C)C [CHARANTOSIDE VI] | 70 | 100 | 35.9 | 12.7 | 82 | 
4 | CO[C@@H](C=C(C)C)C[C@@H](C)[C@H]1CC[C@@]2(C)[C@@H]3C=C[C@@]45OC[C@]3(CC[C@]12C)[C@@H]4CC[C@H](O[C@@H]1O[C@H](CO)[C@@H](O)[C@H](O)[C@H]1O)C5(C)C [CHARANTOSIDE V] | 70 | 100 | 30.6 | 10.5 | 77 | 
5 | COc1cc(/C=C/C(=O)CC(=O)/C=C/c2ccc(O)c(OC)c2)ccc1O [CURCUMIN] | 70 | 100 | 22.8 | 0 | 81.8 | 
6 | CC1(C)[C@@H](O[C@H]2O[C@H](C(=O)O)[C@@H](O)[C@H](O)[C@H]2O[C@@H]2O[C@H](C(=O)O)[C@@H](O)[C@H](O)[C@H]2O)CC[C@]2(C)[C@H]3C(=O)C=C4[C@@H]5C[C@@](C)(C(=O)O)CC[C@]5(C)CC[C@@]4(C)[C@]3(C)CC[C@@H]12 [GLYCYRRHIZIN] | > 80 | 100 | 63.3 | 27.4 | 83.3 | 2.2
7 | COC1O[C@]23C=C[C@@H]4[C@@]1(CC[C@]1(C)[C@@H]([C@H](C)C/C=C/C(C)(C)OC)CC[C@@]41C)[C@@H]2CC[C@H](O[C@@H]1O[C@H](CO)[C@@H](O)[C@H](O)[C@H]1O)C3(C)C (stereo partly specified) [GOYAGLYCOSIDE C] | 70 | 100 | 33.7 | 13.5 | 80 | 
8 | COC1O[C@]23C=C[C@@H]4[C@@]1(CC[C@]1(C)[C@@H]([C@H](C)C/C=C/C(C)(C)OC)CC[C@@]41C)[C@@H]2CC[C@H](O[C@@H]1O[C@H](CO)[C@@H](O)[C@@H](O)[C@H]1O)C3(C)C (stereo partly specified) [GOYAGLYCOSIDE D] | 70 | 100 | 34.2 | 11.2 | 80.3 | 
9 | CO[C@H](C=C(C)C)C[C@@H](C)[C@H]1CC[C@@]2(C)[C@@H]3[C@@H](OC)C=C4[C@@H](CC[C@H](O[C@@H]5O[C@H](CO)[C@@H](O)[C@H](O)[C@H]5O)C4(C)C)[C@]3(C)CC[C@]12C [KARAVILOSIDE I] | 70 | 100 | 39.2 | 16.1 | 83.7 | 
10 | COC(C)(C)/C=C/C[C@@H](C)[C@H]1CC[C@@]2(C)[C@@H]3C=C[C@@]45OC[C@]3(CC[C@]12C)[C@@H]4CC[C@H](O[C@@H]1O[C@H](CO)[C@@H](O)[C@H](O)[C@H]1O)C5(C)C [MOMORDICOSIDE F1] | 70 | 100 | 31.5 | 11.3 | 78.1 | 
11 | C[C@H](C/C=C/C(C)(C)O)[C@H]1CC[C@@]2(C)[C@@H]3C=C[C@@]45OC[C@]3(CC[C@]12C)[C@@H]4CC[C@H](O[C@@H]1O[C@H](CO)[C@@H](O)[C@@H](O)[C@H]1O)C5(C)C [MOMORDICOSIDE F2] | 70 | 100 | 29.7 | 9.1 | 76.9 | 
